Compound activity: PubChem BioAssay, The Scripps Research Institute Molecular Screening Center
Rows were chosen to be rich in hits. Some 4.6% of all compounds tested hit in one or more screens of this group.
TAAR1 agonist = agonists of human TAAR1; Q96RJ0; CHO RD-HGA16 TAAR1, Fluo-8 calcium fluorescence; vehicle wells 0%, saturating PEA agonist 100%; activation, % at 3 µM; 360,000 tested, 0.99% active; AID 624467;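 active = activation above the mean activation of all test compounds in the run plus 3 SD, cut at about 38% in these data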
Target sequence (Q96RJ0 whole entry, looked up): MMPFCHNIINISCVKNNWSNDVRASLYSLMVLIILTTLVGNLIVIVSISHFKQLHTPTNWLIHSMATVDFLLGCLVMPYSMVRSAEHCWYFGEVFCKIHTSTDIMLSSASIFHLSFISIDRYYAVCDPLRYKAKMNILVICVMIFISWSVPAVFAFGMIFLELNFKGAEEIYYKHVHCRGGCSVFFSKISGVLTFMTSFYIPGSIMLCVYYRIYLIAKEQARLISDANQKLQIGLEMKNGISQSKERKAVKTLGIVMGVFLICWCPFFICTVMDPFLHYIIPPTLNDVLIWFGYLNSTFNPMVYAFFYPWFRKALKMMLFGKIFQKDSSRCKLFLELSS
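test system = CHO RD-HGA16 cells carrying human TAAR1 plus Gα16 | schedule = 17-24 h seeding, 75 min 37 °C dye, 30 min RT | compound dosing = 3 µM single concentration | control set = DMSO and PEA EC100 | replicates = n 1 | signal = Fluo-8 fluorescence, 5 s baseline then 140 s kinetic read | measure = percent activation vs PEA EC100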
OX1R antag-1 = blocks the human orexin 1 receptor; O43613; 330,000 tested, 0.43% active; CHO/OX1R cells, Fluo-8 calcium fluorescence, orexin A; inhibition, % at 5 µM; AID 434989;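 active = inhibition above its plate's threshold, mean inhibition of all tested compounds on the plate plus 3 SD, cut at about 37% in these data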
TAAR1 antagonist = antagonists of human TAAR1 | Q96RJ0 | CHO RD-HGA16 TAAR1, Fluo-8 calcium fluorescence, antagonist | inhibition, % at 3 µM | 360,000 tested, 1.5% active | AID 624466;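 active = inhibition above a per-plate cutoff, the mean inhibition of test compounds on that plate plus 3 SD, cut at about 49% in these data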
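Material: CHO RD-HGA16 cells bearing hTAAR1; compound dosing: one-point dosing, 3 µM nominal final; schedule: dye loading 75 min at 37 °C, then 30 min room temperature; measured by: calcium fluorescence with Fluo-8; control set: vehicle and agonist controls; replication: n of 1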
CHO parental Ca = counter-screen for OX1R antagonists: effect in parental CHO cells; parental CHO-K1, ATP-induced calcium, Fluo-8 fluorescence; inhibition, % at 5.6 µM; 330,000 tested, 0.63% active;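 active = inhibition above that plate's mean sample inhibition plus 3 SD, cut at about 26% in these data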
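Material – parental CHO cells · Reagent – ATP stimulus · Compound – single nominal dose of 5.6 µM per compound · Detection – Fluo-8 fluorescence · Read-out basis – percent inhibition of calcium signal · Controls – ATP-challenged DMSO wells low, unchallenged DMSO wells high · Repeats – no replicates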
GPR7 antag = human neuropeptides B/W receptor 1 antagonism; GPR7-expressing cells, fluorescence antagonist assay; inhibition, % at 4.4 µM; 290,000 tested, 1.1% active; AID 1861; in the data active = inhibition above about 16%, passing the limit was not always enough;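 note: cells stimulated with the agonist NPW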
Target sequence (P48145 whole entry, looked up): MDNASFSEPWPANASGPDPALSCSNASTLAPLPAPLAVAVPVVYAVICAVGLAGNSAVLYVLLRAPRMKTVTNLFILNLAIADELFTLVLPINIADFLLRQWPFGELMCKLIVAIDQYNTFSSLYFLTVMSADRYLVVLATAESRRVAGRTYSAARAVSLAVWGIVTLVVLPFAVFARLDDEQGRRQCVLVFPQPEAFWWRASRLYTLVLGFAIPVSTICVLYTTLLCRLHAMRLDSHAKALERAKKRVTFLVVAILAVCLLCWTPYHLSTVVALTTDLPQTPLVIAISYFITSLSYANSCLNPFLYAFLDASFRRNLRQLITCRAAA
OX1R antag-2 = antagonists of human orexin 1 receptor (OX1R); O43613; OX1R-expressing cells, FRET antagonist read-out; inhibition, % at 6.6 µM; 330,000 tested, 1.8% active; AID 485270; in the data active = inhibition mostly above about 38%, no sharp cut-off; inactive = mostly below about 40%
GPR7 antag cf = human GPR7 antagonism, confirmation assay; shares compounds with GPR7 antag; GPR7-expressing cells, calcium fluorescence antagonist mode; inhibition, % at 4.4 µM; 2,400 tested, 52% active; AID 1952; in the data active = inhibition above about 24%;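 note: stimulated with the GPR7 agonist NPW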
MCHR1 antagonist = MCHR1 (human) antagonism in GPR7 counter-screen; shares compounds with GPR7 antag; MCHR1-expressing cells, fluorescence antagonist assay; inhibition, % at 4.4 µM; 2,400 tested, 62% active; in the data active = inhibition above about 22%
Numbers stand for hits; - = inactive; . = no result shown.

SMILES	TAAR1 agonist	OX1R antag-1	TAAR1 antagonist	CHO parental Ca	GPR7 antag	OX1R antag-2	GPR7 antag cf	MCHR1 antagonist
c1ccc(C[C@H]2CN=C(Nc3ccccc3)N2CCCC2CCCC2)cc1	.	-	.	-	46.5	-	51.3	34.2
O=C(COC(=O)c1n[nH]c2ccccc12)NC1CCCCC1	-	-	-	-	.	-	.	.
COc1ccc(C2CC(=O)C(C=NCCN3CCOCC3)=C(O)C2)cc1 (centres undefined)	-	-	-	-	23	-	-	-
Cc1cc(O)c(C(C)C)cc1C1(c2cc(C(C)C)c(O)cc2C)OC(=O)c2ccccc21	-	-	-	-	-	-	-	-
COC(=O)c1ccc(NC(=O)Nc2cccc(F)c2)cc1	39	-	-	-	32	-	54	65
COc1ccccc1NS(=O)(=O)c1ccc2oc(SCC(C)=O)nc2c1	-	-	-	-	-	-	.	.
COc1ccc(Br)c(C(=O)Nc2nc3ccccc3[nH]2)c1	-	-	-	-	-	-	.	.
O=C(O)Cc1ccc(NS(=O)(=O)c2ccc3c(c2)OCCO3)cc1	-	.	-	.	.	.	.	.
C/C(=N\NC(=O)C1CCCC1)c1ccc(Cl)cc1Cl	-	.	-	.	-	.	.	.
Cc1ccccc1OCCNc1cc(N2CCNCC2)ccc1[N+](=O)[O-]	.	-	.	-	30.3	-	47.5	66.1
Cc1nn(C)c(C)c1N1C(=O)c2cccc3c(N)ccc(c23)C1=O	124	62	64	51	22	-	26	38
COc1cc(NS(=O)(=O)c2cc3[nH]c(=O)c(=O)[nH]c3cc2C)cc(OC)c1OC	-	-	-	-	43	-	-	-
Cc1ccc2oc(=O)c3cc(C(=O)N4CCN(C(=O)c5ccco5)CC4)sc3c2c1	.	-	.	-	-	-	.	.
NC(=O)c1cc(Cl)ccc1OCC(=O)N1CCCc2ccccc21	-	-	-	-	-	-	.	.
CCOCCCNc1nc(C(F)(F)F)nc2c1nnn2Cc1ccccc1Cl	-	-	-	-	-	-	.	.
O=C(CSc1nc2ccc(NC(=O)c3ccccc3C(=O)O)cc2s1)Nc1ccc(F)c([N+](=O)[O-])c1	-	-	-	-	26	-	26	66
Cn1cc(CN2CCCC(C(=O)Nc3ccc(-c4cccc(F)c4)cc3)C2)cn1 (centres undefined)	-	-	-	-	39	-	42	64
CCn1c(=O)n(CC)c2cc(N3CCCC3)c(NC(=O)c3ccccc3)cc21	-	-	-	-	-	-	.	.
COc1ccccc1CNC(=O)c1csc(Cc2ccc(Cl)cc2)n1	-	-	50	-	29	-	-	45
CNc1ccccc1C(=O)OCC(=O)c1ccc(F)cc1	-	-	-	-	23.5	-	-	-
CN(C)Cc1c(C(=O)N/N=C/c2ccccc2OCc2c(F)cccc2Cl)nnn1-c1nonc1N	-	-	-	-	35	-	34	66
O=C(CSc1nnc(-c2csc3c2CCCC3)o1)Nc1ccccc1	-	-	-	-	-	-	.	.
CCS(=O)(=O)c1ncc(Cl)c(C(=O)Nc2ccc(S(=O)(=O)N3CCCC(C)C3)cc2)n1 (centres undefined)	-	41	-	47	59	-	86	97
c1ccc(Oc2ccc(-c3ccnc4nc(N5CCN(c6ccccc6)CC5)nn34)cc2)cc1	-	-	-	-	-	-	.	.
COc1cc(OC)cc(C(=O)Nc2ccc(N3CCOCC3)cc2N2CCOCC2)c1	-	-	-	-	.	-	.	.
SMILES	TAAR1 agonist	OX1R antag-1	TAAR1 antagonist	CHO parental Ca	GPR7 antag	OX1R antag-2	GPR7 antag cf	MCHR1 antagonist
Cc1nc2ccccc2nc1OCc1ccc([N+](=O)[O-])cc1	-	-	-	-	-	-	.	.
Clc1ccc(CN2CCc3c([nH]c4ccccc34)C2)cc1Cl	-	-	-	-	53	-	73	33
O=C(OCC(=O)N1CCN(c2ccccc2)CC1)C1CCCN1S(=O)(=O)c1ccc(Cl)cc1 (centres undefined)	-	.	-	.	.	.	.	.
O=[N+]([O-])c1cc(C(F)(F)F)ccc1NCCCN1CCOCC1	-	-	-	-	-	-	.	.
COc1ccccc1N(CCC#N)C(=O)CSc1ccc2c(c1)OCCO2	-	-	-	-	36	-	-	-
CCN(CC)S(=O)(=O)c1ccc(Cl)c(C(=O)OCC(=O)c2c(N)n(C)c(=O)n(C)c2=O)c1	-	-	-	-	-	-	.	.
O=C(COc1cccc(C(F)(F)F)c1)NCC(c1ccco1)N1CCCCC1 (centres undefined)	-	-	-	-	.	-	.	.
CC(C)CC(=O)NC(Nc1ccc([N+](=O)[O-])cc1)C(Cl)(Cl)Cl (centres undefined)	-	-	-	-	26	-	-	45
C/C(=N\NC(=O)CCn1nnc2ccccc21)c1ccco1	-	-	-	-	21	-	-	-
Cc1cc(C)cc(NC(=O)c2nnn(Cc3cc(C)ccc3C)c2N)c1	.	80.3	.	67.6	50.6	-	86.7	91.3
COc1ccc(CCNC(=O)c2ccc3c(c2)N(Cc2ccc(F)cc2)CCS3)cc1OC	-	-	59.4	-	28.8	-	31.1	50.4
O=C(O)C(Oc1ccc2c(-c3ccccc3)cc(=O)oc2c1)c1ccccc1 (centres undefined)	-	-	-	-	-	-	.	.
CN(c1ccc(C(=O)N2CCN(Cc3ccccc3)CC2)cc1)S(=O)(=O)c1ccc(Cl)cc1	-	-	-	-	32	-	-	33
CN(C(=O)/C=C/c1ccc([N+](=O)[O-])s1)c1ccccc1	-	-	-	-	25	-	-	-
CCNC(=O)NC(=O)C(C)OC(=O)c1oc2ccc(OC)cc2c1C (centres undefined)	-	-	-	-	38	-	-	-
COc1ccccc1Cn1c(CCCO)nc2ccccc21	-	-	-	-	-	-	-	-
CCn1nc(C(C)C)cc1C(=O)N1CCCC(CO)(Cc2ccc(F)cc2F)C1 (centres undefined)	-	-	-	-	28	44	-	27
O=C(CCC1CCCCC1)NCCN1C2=NC[C@@H](Cc3ccccc3)N2C[C@H]1Cc1ccc(O)cc1	-	-	-	-	46	-	55	30
O=C(Nc1ccc([N+](=O)[O-])cc1)Nc1ccc(OC(F)F)c(Cl)c1	-	84.2	59.5	100.2	22.6	76.2	72.5	74.8
Cc1cc(-c2cc(NC(=O)Cc3c(C)[nH]c4ccccc34)ccc2Nc2cccnc2)ccc1F	-	.	-	.	.	.	.	.
CCOCCCNC(=O)CC1Oc2ccc(C)cc2NC1=O (centres undefined)	-	-	-	-	-	-	.	.
